Assay results reported in ChEMBL document CHEMBL1629690, “Development of hexadecyloxypropyl tenofovir (CMX157) for treatment of infection caused by wild-type and nucleoside/nucleotide-resistant HIV” (Antimicrob Agents Chemother, 2010).

Key:
Type in all cases: cell-based
[1] = Cytotoxicity against human dendritic cells after 24 hrs by XTT assay
How it was run: (§1)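 Six-concentration growth-inhibition test: 10 to 0.032 μM for the prodrug and TDF, up to 100 μM for TFV, with Triton X-100 run in parallel. Cell lines were split 1:2 the day before and seeded at 5 × 10^3 to 2 × 10^4 cells/well, with adherent lines left overnight. Dendritic cells were derived with GM-CSF/IL-4 for 7 days, then LPS 10 ng/ml for 2 days. Viability was read by XTT.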

[2] = Cytotoxicity against human ME180 cells after 24 hrs by XTT assay; details: me-180, 24 h; how it was run: as §1
HepG2 = assay: Cytotoxicity against human HepG2 cells after 24 hrs by XTT assay; details: hepg2, 24 h; how it was run: as §1
CEM-SS = assay: Cytotoxicity against human CEM-SS cells after 24 hrs by XTT assay; how it was run: as §1
PBMC = assay: Cytotoxicity against PHA/IL-2-stimulated human PBMC after 24 hrs by XTT assay; how it was run: as §1
[3] = Cytotoxicity against human HuH7 cells after 24 hrs by XTT assay; details: huh-7, 24 h; how it was run: as §1
HeLa = assay: Cytotoxicity against human HeLa cells after 24 hrs by XTT assay; how it was run: as §1

Measured: Activity

CC(C)OC(=O)OCOP(=O)(CO[C@H](C)Cn1cnc2c(N)ncnc21)OCOC(=O)OC(C)C.O=C(O)/C=C/C(=O)O [TENOFOVIR DISOPROXIL FUMARATE]
Non-toxic: all assays above
